From ChEMBL document CHEMBL4823286, “Synthesis and evaluation of novel 2,4-diaminopyrimidines bearing a sulfoxide moiety as anaplastic lymphoma kinase (ALK) inhibition agents” (Bioorg Med Chem Lett, 2021)

Experiments:
[1] = test system: BaF3; assay: Antiproliferative activity against mouse BaF3 cells overexpressing ALK assessed as inhibition of cell proliferation measured by CCK8 assay; assay type: functional, cell-based
Method in brief: (§1)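 Cell proliferation inhibition; IC50 given as mean ± SD of three independent experiments.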

[2] = test system: NCI-H2228; assay: Antiproliferative activity against human NCI-H2228 cells assessed as inhibition of cell proliferation measured by CCK8 assay; assay type: functional, cell-based; method in brief: as §1

`CC[S+]([O-])c1cc(F)ccc1Nc1nc(Nc2ccc(N(C)C3CCN(C)CC3)cc2OC)ncc1Cl` (configuration not stated) showed an IC50 [1] of 82 nM and an IC50 [2] of 1440 nM.
